Reference: ChEMBL document CHEMBL4118076, “Azide-alkyne cycloaddition towards 1H-1,2,3-triazole-tethered gatifloxacin and isatin conjugates: Design, synthesis and in vitro anti-mycobacterial evaluation” (Eur J Med Chem, 2017)
≈ marks a conversion by molar mass, not a printed value.

How the values were obtained:
Type in all cases: functional
[1] = system: Mycobacterium tuberculosis; assay: Antimycobacterial activity against multidrug resistant Mycobacterium tuberculosis after 3 to 7 days by rapid direct susceptibility test
How it was run: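 Two-fold DMSO dilutions, 0.0125 to 200 μg/mL for H37Rv and 0.062 to 128 μg/mL for the MDR strain (resistant to INH, RIF and ethambutol), mixed with suspension containing 4×10^-3 mg cells. Sealed plates incubated at 37 °C in a wet box. Growth was read visually under high magnification at 3 days and again 7 days later. MIC is the lowest concentration giving complete growth inhibition.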

[2] = Resistance index, ratio of MIC90 for multidrug resistant Mycobacterium tuberculosis to MIC90 for Mycobacterium tuberculosis H37Rv
[3] = system: Mycobacterium tuberculosis; assay: Potency index, ratio of gatifloxacin MIC90 to compound MIC90 for multidrug resistant Mycobacterium tuberculosis
[4] = system: Mycobacterium tuberculosis; assay: Potency index, ratio of rifampicin MIC90 to compound MIC90 for multidrug resistant Mycobacterium tuberculosis
[5] = system: Mycobacterium tuberculosis; assay: Potency index, ratio of isoniazid MIC90 to compound MIC90 for multidrug resistant Mycobacterium tuberculosis

## CO/N=C1\C(=O)N(CCn2cc(CN3CCN(c4c(F)cc5c(=O)c(C(=O)O)cn(C6CC6)c5c4OC)CC3C)nn2)c2ccc(C)cc21 (centres undefined)
[1]
  MIC90: 0.5 µg/mL (≈ 0.743 µM)
[2]
  Ratio: < 1

## COc1c(N2CCN(Cc3cn(CCN4C(=O)C(=O)c5ccccc54)nn3)C(C)C2)c(F)cc2c(=O)c(C(=O)O)cn(C3CC3)c12 (centres undefined)
[1]
  MIC90: 4 µg/mL (≈ 6.35 µM)

## COc1c(N2CCN(Cc3cn(CCN4C(=O)C(=O)c5cc(F)ccc54)nn3)C(C)C2)c(F)cc2c(=O)c(C(=O)O)cn(C3CC3)c12 (centres undefined)
[1]
  MIC90: 0.5 µg/mL (≈ 0.772 µM)
[2]
  Ratio: < 1

## CO/N=C1\C(=O)N(CCn2cc(CN3CCN(c4c(F)cc5c(=O)c(C(=O)O)cn(C6CC6)c5c4OC)CC3C)nn2)c2ccc(F)cc21 (centres undefined)
[1]
  MIC90: 0.25 µg/mL (≈ 0.369 µM)
[3]
  Ratio: >=4 - 512
[4]
  Ratio: >=4 - 512
[5]
  Ratio: >=4 - 512

## CO/N=C1\C(=O)N(CCn2cc(CN3CCN(c4c(F)cc5c(=O)c(C(=O)O)cn(C6CC6)c5c4OC)CC3C)nn2)c2ccccc21 (centres undefined)
[1]
  MIC90: 1 µg/mL (≈ 1.52 µM)

## COc1c(N2CCN(Cc3cn(CCN4C(=O)/C(=N\O)c5ccccc54)nn3)C(C)C2)c(F)cc2c(=O)c(C(=O)O)cn(C3CC3)c12 (centres undefined)
[1]
  MIC90: 8 µg/mL (≈ 12.4 µM)

## COc1c(N2CCN(Cc3cn(CCN4C(=O)/C(=N\O)c5cc(F)ccc54)nn3)C(C)C2)c(F)cc2c(=O)c(C(=O)O)cn(C3CC3)c12 (centres undefined)
[1]
  MIC90: 1 µg/mL (≈ 1.51 µM)

## COc1c(N2CCN(Cc3cn(CCN4C(=O)/C(=N\O)c5cc(Cl)ccc54)nn3)C(C)C2)c(F)cc2c(=O)c(C(=O)O)cn(C3CC3)c12 (centres undefined)
[1]
  MIC90: 2 µg/mL (≈ 2.95 µM)

## COc1c(N2CCN(Cc3cn(CCN4C(=O)C(=O)c5cc(Cl)ccc54)nn3)C(C)C2)c(F)cc2c(=O)c(C(=O)O)cn(C3CC3)c12 (centres undefined)
[1]
  MIC90: 0.5 µg/mL (≈ 0.753 µM)

## CO/N=C1\C(=O)N(CCn2cc(CN3CCN(c4c(F)cc5c(=O)c(C(=O)O)cn(C6CC6)c5c4OC)CC3C)nn2)c2ccc(Cl)cc21 (centres undefined)
[1]
  MIC90: 0.25 µg/mL (≈ 0.361 µM)
[3]
  Ratio: >=4 - 512
[4]
  Ratio: >=4 - 512
[5]
  Ratio: >=4 - 512

## NNC(=O)c1ccncc1 [ISONIAZID]
[1]
  MIC90: > 128 µg/mL

## COc1c(N2CCN(Cc3cn(CCN4C(=O)/C(=N\O)c5cc(C)ccc54)nn3)C(C)C2)c(F)cc2c(=O)c(C(=O)O)cn(C3CC3)c12 (centres undefined)
[1]
  MIC90: 8 µg/mL (≈ 12.1 µM)

## COc1c(N2CCN(Cc3cn(CCN4C(=O)C(=O)c5cc(C)ccc54)nn3)C(C)C2)c(F)cc2c(=O)c(C(=O)O)cn(C3CC3)c12 (centres undefined)
[1]
  MIC90: 1 µg/mL (≈ 1.55 µM)
[2]
  Ratio: < 1

## CO[C@H]1/C=C/O[C@@]2(C)Oc3c(C)c(O)c4c(O)c(c(/C=N/N5CCN(C)CC5)c(O)c4c3C2=O)NC(=O)/C(C)=C\C=C\[C@H](C)[C@H](O)[C@@H](C)[C@@H](O)[C@@H](C)[C@H](OC(C)=O)[C@@H]1C [RIFAMPIN]
[1]
  MIC90: 32 µg/mL (≈ 38.9 µM)

## COc1c(N2CCNC(C)C2)c(F)cc2c(=O)c(C(=O)O)cn(C3CC3)c12 (centres undefined) [GATIFLOXACIN]
[1]
  MIC90: 1 µg/mL (≈ 2.66 µM)
